Assay results from different studies.
Compare with care: the assays were run in different laboratories.
Target: Dual specificity tyrosine-phosphorylation-regulated kinase 1B (DYRK1B, Homo sapiens, UniProt Q9Y463)

Cc1sc(C(=O)NC2COC2)cc1-n1cc(NC(=O)Nc2c(F)cccc2Cl)cn1 — remaining activity (enzyme activity, inhibitor; 10 µM): 105%
CC(=O)N1CCC(c2ccc(C(=O)NC(=N)N)cc2C(F)(F)F)CC1 — remaining binding (cell-free assay, competition with immobilised ligand; 1 µM): 45%
COc1cc2ncnc(Nc3ccc(Oc4ccccc4)c(C)c3C)c2cc1OC — inhibition (enzyme activity, inhibitor; 1 µM): 1%
CC/C(=N\NC(=O)NCc1cccc(O)c1)c1ccc(O)c(C)c1O — inhibition (enzyme activity, inhibitor; 0.1 µM): -5.1%
Cn1cnc(Br)c1C1=CN(c2ncnc3[nH]cnc23)CCS1 — inhibition (enzyme activity, inhibitor, radiometric; 2 µM): 100%
O=C(O)c1ccc2c(c1)nc(NCc1ccccc1)c1ncncc12 — remaining activity (enzyme activity, inhibitor, radiometric; 1 µM): 124%
O=C(CSc1nc2nccnc2c(=O)n1CCc1ccccc1)Nc1nccs1 — inhibition (enzyme activity, inhibitor; 10 µM): -3%
O=C(O)c1ccc2c(c1)nc(NCCc1cccc(Cl)c1)c1ncncc12 — remaining activity (enzyme activity, inhibitor, radiometric; 1 µM): 114%
O=C(N1CCS(=O)(=O)CC1)N1C[C@H](c2ccc(OC(F)(F)F)cc2)C[C@H](c2nc(C3CC3)no2)C1 — remaining binding (cell-free assay, competition with immobilised ligand; 1 µM): 93%
O=C(O)c1ccc2c(c1)nc(NCc1ccccc1)c1ccncc12 — remaining activity (enzyme activity, inhibitor, radiometric; 1 µM): 112%
Cc1c(C(=O)O)cc(-c2ccc(C3CCNCC3)cc2)c2ccc(-c3ccc(C(F)(F)F)cc3)cc12 — remaining binding (cell-free assay, competition with immobilised ligand; 1 µM): 74%
O=C(O)c1ccc2c(c1)nc(Nc1ccc3ccccc3c1)c1ncncc12 — remaining activity (enzyme activity, inhibitor, radiometric; 1 µM): 41%
CCCS(=O)(=O)Nc1ccc(F)c(C(=O)c2c[nH]c3ncc(-c4ccc(Cl)cc4)cc23)c1F — inhibition (enzyme activity, inhibitor; 1 µM): < 20%
O=C(NCCCC1CCCCC1)c1ccc(CNC(=O)c2cnn(-c3ccccc3)c2C(F)(F)F)cc1 — remaining binding (cell-free assay, competition with immobilised ligand; 0.1 µM): 100%
Cn1cncc1C1=CN(c2ncnc3[nH]cnc23)CCS1 — inhibition (enzyme activity, inhibitor, radiometric; 50 nM): 22.7%
